Where “and” joins values, the source holds several entries; their conditions need not be identical. Equal entries are not always repeated.
How the values were obtained:
Mus musculus [1] = assay: BDF1 male mice were administered with 200 mg/kg intraperitoneally and percent change in iron levels was determined in Feces; format: functional; conditions: route intraperitoneal
Outline: (§1)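 Male BDF1 mice made iron-overloaded by transfusion of washed, heat-treated (50 °C, 30 min) canine red cells. Dosing began 2 days after the last transfusion, once daily for 7 days, in distilled water or 2% Polysorbate 80 suspension. Daily group urine was collected. Pooled feces were digested in 1 N HCl (90 °C, 30 min). Liver and spleen were homogenized in saline. Iron was measured by atomic absorption and expressed as % change vs transfused controls.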

[2] = Compound was evaluated for lethal dose after intraperitoneal administration using iron overload rat model; format: toxicity, organism-based; conditions: in vivo, ip
Rattus norvegicus [3] = assay: Percent change in iron levels was determined in feces using iron overload rat model where the route of administration is Intraperitoneal; format: functional
Mus musculus [4] = assay: BDF1 male mice were administered reduced to 100 mg/kg on day 4 intraperitoneally and percent change in iron levels was determined in Urine; format: functional; conditions: route oral, in the assay text read “orally” for “intraperitoneally”; outline: as §1
Rattus norvegicus [5] = assay: Percent change in iron levels was determined in urine using iron overload rat model where the route of administration is Peroral; format: functional
Mus musculus [6] = assay: BDF1 male mice were administered reduced to 100 mg/kg on day 4 intraperitoneally and percent change in iron levels was determined in Feces; format: functional; conditions: route oral, in the assay text read “orally” for “intraperitoneally”; outline: as §1
Rattus norvegicus [7] = assay: Percent change in iron levels was determined in feces using iron overload rat model where the route of administration is Peroral; format: functional
Mus musculus [8] = assay: BDF1 male mice were administered with 200 mg/kg intraperitoneally and percent change in iron levels was determined in Spleen; format: functional; conditions: route intraperitoneal; outline: as §1
Mus musculus [9] = assay: BDF1 male mice were administered reduced to 100 mg/kg on day 4 intraperitoneally and percent change in iron levels was determined in Spleen; format: functional; conditions: route oral, in the assay text read “orally” for “intraperitoneally”; outline: as §1
Mus musculus [10] = assay: BDF1 male mice were administered with 200 mg/kg intraperitoneally and number of survivors was determined out of 10 tested; format: functional; conditions: route intraperitoneal, 200 mg/kg
Outline: (§2)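 Male BDF1 mice were iron-loaded by transfusion of canine red cells. The cells were heparinised, washed twice in isotonic saline and heated at 50 °C for 30 min. Dosing started two days after the last transfusion, once daily for 7 consecutive days. Compounds were given in distilled water or as a fine aqueous suspension with Polysorbate 80 (2% final). Toxic signs were recorded daily and survivors counted per group.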

Mus musculus [11] = assay: BDF1 male mice were administered with 200 mg/kg intraperitoneally and percent change in iron levels was determined in Urine; format: functional; conditions: route intraperitoneal; outline: as §1
Rattus norvegicus [12] = assay: Percent change in iron levels was determined in urine using iron overload rat model where the route of administration is Intraperitoneal; format: functional
Mus musculus [13] = assay: BDF1 male mice were administered reduced to 100 mg/kg on day 4 intraperitoneally and percent change in iron levels was determined in Liver; format: functional; conditions: route oral, in the assay text read “orally” for “intraperitoneally”; outline: as §1
Mus musculus [14] = assay: BDF1 male mice were administered with 25 mg/kg orally and percent change in iron levels was determined in spleen; format: functional; conditions: dose 200 mg/kg; route intraperitoneal; in the assay text read “200 mg/kg intraperitoneally” for “25 mg/kg orally”
Mus musculus [15] = assay: BDF1 male mice were administered with the compound and number of survivors was determined out of 10 tested at a dose 200 mg/kg peroral; format: functional; conditions: route oral; outline: as §2
Mus musculus [16] = assay: BDF1 male mice were administered with the compound and number of survivors was determined out of 10 tested at a dose 375 mg/kg intraperitoneal
Mus musculus [17] = assay: BDF1 male mice were administered with 100 mg/kg orally and percent change in iron levels was determined in spleen; format: functional; conditions: dose 400 mg/kg; route oral; in the assay text read “400 mg/kg” for “100 mg/kg”; outline: as §1
Mus musculus [18] = assay: BDF1 male mice were administered with 200 mg/kg orally and percent change in iron levels was determined in Liver; format: functional; conditions: route oral; outline: as §1
Mus musculus [19] = assay: BDF1 male mice were administered with 200 mg/kg orally and percent change in iron levels was determined in Feces; format: functional; conditions: route oral; outline: as §1
Mus musculus [20] = assay: BDF1 male mice were administered with the compound and number of survivors was determined out of 10 tested at a dose 400 mg/kg peroral; format: functional; conditions: route oral; outline: as §2
Mus musculus [21] = assay: BDF1 male mice were administered with 50 mg/kg orally and percent change in iron levels was determined in spleen; format: functional; conditions: dose 375 mg/kg; route intraperitoneal; in the assay text read “375 mg/kg intraperitoneally” for “50 mg/kg orally”
Mus musculus [22] = assay: BDF1 male mice were administered with 200 mg/kg orally and percent change in iron levels was determined in Urine; format: functional; conditions: route oral; outline: as §1
Mus musculus [23] = assay: BDF1 male mice were administered with 200 mg/kg orally and percent change in iron levels was determined in spleen; format: functional; conditions: route oral; outline: as §1
Mus musculus [24] = assay: BDF1 male mice were administered with 250 mg/kg orally and percent change in iron levels was determined in Urine; format: functional; conditions: route oral
Outline: (§3)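 Hypertransfused male BDF1 mice (canine red cells, washed and heated at 50 °C for 30 min) were dosed orally for 7 days with compound in distilled water or a fine suspension with Polysorbate 80 (2% final). Daily group urine and pooled feces (1 N HCl digest, 90 °C, 30 min, triplicate) were collected, and liver and spleen were homogenized. Iron was measured by atomic absorption and reported as % change vs transfused control.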

Mus musculus [25] = assay: BDF1 male mice were administered with the compound and number of survivors was determined at a dose 250 mg/kg peroral out of 10 tested; format: functional; conditions: route oral; outline: as §2
Mus musculus [26] = assay: BDF1 male mice were administered with 250 mg/kg orally and percent change in iron levels was determined in Liver; format: functional; conditions: route oral; outline: as §3
Mus musculus [27] = assay: BDF1 male mice were administered with 250 mg/kg orally and percent change in iron levels was determined in Feces; format: functional; conditions: route oral; outline: as §3
Mus musculus [28] = assay: BDF1 male mice were administered with 250 mg/kg orally and percent change in iron levels was determined in Spleen; format: functional; conditions: route oral; outline: as §3

SMILES: O=C(O)CN(CCN(CC(=O)O)Cc1ccccc1O)Cc1ccccc1O
- Iron change (Mus musculus [1]): 38%
- LD50 [2]: ≥ 800 mg/kg
- Iron change (Rattus norvegicus [3]): 195%
- Iron change (Mus musculus [4]): 14%
- Iron change (Rattus norvegicus [5]): 40%
- Iron change (Mus musculus [6]): -7%
- Iron change (Rattus norvegicus [7]): 53%
- Iron change (Mus musculus [8]): -5%
- Iron change (Mus musculus [9]): -9%
- No. of survivors (Mus musculus [10]): 10 and 9
- Iron change (Mus musculus [11]): 50%
- Iron change (Rattus norvegicus [12]): 196%
- Iron change (Mus musculus [13]): -3%

SMILES: COC(=O)CN(CCN(CC(=O)OC)Cc1ccccc1OC(C)=O)Cc1ccccc1OC(C)=O [DIMETHYL ESTER]
- Iron change (Mus musculus [14]): -22%
- No. of survivors (Mus musculus [15]): 10
- No. of survivors (Mus musculus [16]): 10
- Iron change (Mus musculus [17]): -46%
- Iron change (Mus musculus [18]): -40%
- Iron change (Mus musculus [19]): -41%
- No. of survivors (Mus musculus [20]): 6
- Iron change (Mus musculus [21]): -5%
- Iron change (Mus musculus [22]): 138%
- Iron change (Mus musculus [23]): -13%

SMILES: O=C(O)C(NCCNC(C(=O)O)c1ccccc1O)c1ccccc1O (configuration not stated)
- LD50 [2]: 175 mg/kg
- Iron change (Rattus norvegicus [3]): 111%
- Iron change (Rattus norvegicus [5]): 19% and 31%
- Iron change (Rattus norvegicus [12]): 484%

SMILES: O=C(CN(CCN(CC(=O)OCc1ccccc1)Cc1ccccc1O)Cc1ccccc1O)OCc1ccccc1
- Iron change (Mus musculus [24]): 62%
- No. of survivors (Mus musculus [25]): 10
- Iron change (Mus musculus [26]): -10%
- Iron change (Mus musculus [27]): -10%
- Iron change (Mus musculus [28]): -21%

From ChEMBL document CHEMBL1123309, “Esters and lactones of phenolic amino carboxylic acids: prodrugs for iron chelation” (J Med Chem, 1986)
